Experiments:
Type in all cases: functional
MCF7 [1] = test: Down regulation of PARK2 gene expression in human MCF7 cells at IC50 after 48 hrs by cDNA microarray technique relative to control
HT-29 [2] = test: Upregulation of COL3A1 gene expression in human HT-29 cells at IC50 after 48 hrs by cDNA microarray technique relative to control
HT-29 [3] = test: Down regulation of ETV1 gene expression in human HT-29 cells at IC50 after 48 hrs by cDNA microarray technique relative to control
How it was run: (§1)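 Cells (8 × 10⁶) were cultured in DMEM with 10% heat-inactivated FBS at 37 °C under 5% CO₂. They were exposed for 48 h to compound at its IC₅₀, with DMSO-treated parallel cultures as controls (final DMSO ≤0.1% v/v). Total RNA was isolated by trizol/chloroform phase separation, RNeasy column cleanup and on-column DNase, then quantified by OD260/OD280. Expression was profiled by cDNA microarray relative to control.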

HT-29 [4] = test: Down regulation of GNRHR2 gene expression in human HT-29 cells at IC50 after 48 hrs by cDNA microarray technique relative to control; how it was run: as §1
MCF7 [5] = test: Down regulation of ENST00000295859 gene expression in human MCF7 cells at IC50 after 48 hrs by cDNA microarray technique relative to control; how it was run: as §1
HT-29 [6] = test: Down regulation of FLJ10786 gene expression in human HT-29 cells at IC50 after 48 hrs by cDNA microarray technique relative to control; how it was run: as §1
MCF7 [7] = test: Upregulation of LCN12 gene expression in human MCF7 cells at IC50 after 48 hrs by cDNA microarray technique relative to control
HT-29 [8] = test: Down regulation of FUT9 gene expression in human HT-29 cells at IC50 after 48 hrs by cDNA microarray technique relative to control; how it was run: as §1
MCF7 [9] = test: Down regulation of P53AIP1 gene expression in human MCF7 cells at IC50 after 48 hrs by cDNA microarray technique relative to control
HT-29 [10] = test: Upregulation of PMP22 gene expression in human HT-29 cells at IC50 after 48 hrs by cDNA microarray technique relative to control
MCF7 [11] = test: Down regulation of GLIPR1 gene expression in human MCF7 cells at IC50 after 48 hrs by cDNA microarray technique relative to control; how it was run: as §1
HT-29 [12] = test: Down regulation of GBP1 gene expression in human HT-29 cells at IC50 after 48 hrs by cDNA microarray technique relative to control; how it was run: as §1
HT-29 [13] = test: Down regulation of AK5 gene expression in human HT-29 cells at IC50 after 48 hrs by cDNA microarray technique relative to control
How it was run: (§2)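 8 × 10⁶ cells exposed 48 h to compound at its IC50 concentration; total RNA isolated with trizol/chloroform and RNeasy columns including on-column DNase step; RNA quantified by OD 260/280; DMSO-treated cultures as control.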

MCF7 [14] = test: Down regulation of CHST9 gene expression in human MCF7 cells at IC50 after 48 hrs by cDNA microarray technique relative to control; how it was run: as §2
MCF7 [15] = test: Upregulation of CD84 gene expression in human MCF7 cells at IC50 after 48 hrs by cDNA microarray technique relative to control
HT-29 [16] = test: Down regulation of CDH4 gene expression in human HT-29 cells at IC50 after 48 hrs by cDNA microarray technique relative to control; how it was run: as §2
MCF7 [17] = test: Upregulation of ADPN gene expression in human MCF7 cells at IC50 after 48 hrs by cDNA microarray technique relative to control
HT-29 [18] = test: Down regulation of DNAJC5B gene expression in human HT-29 cells at IC50 after 48 hrs by cDNA microarray technique relative to control; how it was run: as §1
MCF7 [19] = test: Upregulation of NPAT gene expression in human MCF7 cells at IC50 after 48 hrs by cDNA microarray technique relative to control
MCF7 [20] = test: Upregulation of MGC2474 gene expression in human MCF7 cells at IC50 after 48 hrs by cDNA microarray technique relative to control
MCF7 [21] = test: Upregulation of NRTN gene expression in human MCF7 cells at IC50 after 48 hrs by cDNA microarray technique relative to control
HT-29 [22] = test: Down regulation of CKLFSF5 gene expression in human HT-29 cells at IC50 after 48 hrs by cDNA microarray technique relative to control; how it was run: as §2
HT-29 [23] = test: Down regulation of DNAJC7 gene expression in human HT-29 cells at IC50 after 48 hrs by cDNA microarray technique relative to control; how it was run: as §1
HT-29 [24] = test: Down regulation of PRKCABP gene expression in human HT-29 cells at IC50 after 48 hrs by cDNA microarray technique relative to control
MCF7 [25] = test: Down regulation of TDGF1 gene expression in human MCF7 cells at IC50 after 48 hrs by cDNA microarray technique relative to control
MCF7 [26] = test: Down regulation of THC2441203 gene expression in human MCF7 cells at IC50 after 48 hrs by cDNA microarray technique relative to control
HT-29 [27] = test: Down regulation of PCSK9 gene expression in human HT-29 cells at IC50 after 48 hrs by cDNA microarray technique relative to control
MCF7 [28] = test: Upregulation of SCGB1D2 gene expression in human MCF7 cells at IC50 after 48 hrs by cDNA microarray technique relative to control
HT-29 [29] = test: Down regulation of PYCRL gene expression in human HT-29 cells at IC50 after 48 hrs by cDNA microarray technique relative to control
HT-29 [30] = test: Down regulation of TAF5L gene expression in human HT-29 cells at IC50 after 48 hrs by cDNA microarray technique relative to control
HT-29 [31] = test: Down regulation of FUS gene expression in human HT-29 cells at IC50 after 48 hrs by cDNA microarray technique relative to control; how it was run: as §1
MCF7 [32] = test: Upregulation of X77737 gene expression in human MCF7 cells at IC50 after 48 hrs by cDNA microarray technique relative to control
HT-29 [33] = test: Upregulation of UNC5B gene expression in human HT-29 cells at IC50 after 48 hrs by cDNA microarray technique relative to control

## COC(CN(c1ccccc1CO)S(=O)(=O)c1ccccc1[N+](=O)[O-])n1cnc2ncnc(Cl)c21 (racemic)
MCF7 [1]
  fold change (FC): -2.2
HT-29 [2]
  fold change (FC): 4.72
HT-29 [3]
  fold change (FC): -2.63
HT-29 [4]
  fold change (FC): -2.03
MCF7 [5]
  fold change (FC): -2.27
HT-29 [6]
  fold change (FC): -2.04
MCF7 [7]
  fold change (FC): 2.24
HT-29 [8]
  fold change (FC): -2.25
MCF7 [9]
  fold change (FC): -2.4
HT-29 [10]
  fold change (FC): 2.54
MCF7 [11]
  fold change (FC): -2.12
HT-29 [12]
  fold change (FC): -2.47
HT-29 [13]
  fold change (FC): -3.52
MCF7 [14]
  fold change (FC): -2.53
MCF7 [15]
  fold change (FC): 3.37
HT-29 [16]
  fold change (FC): -2.22
MCF7 [17]
  fold change (FC): 2.37
HT-29 [18]
  fold change (FC): -2.49
MCF7 [19]
  fold change (FC): 2.68
MCF7 [20]
  fold change (FC): 2.23
MCF7 [21]
  fold change (FC): 4.22

## O=C(OCC1c2ccccc2-c2ccccc21)N1CC(n2cnc3c(Cl)ncnc32)OCc2ccccc21 (racemic)
HT-29 [22]
  fold change (FC): -2.19
HT-29 [23]
  fold change (FC): -2.2
HT-29 [24]
  fold change (FC): -2.13
MCF7 [25]
  fold change (FC): -3
MCF7 [26]
  fold change (FC): -3.19
HT-29 [27]
  fold change (FC): -2.32
MCF7 [28]
  fold change (FC): 6.02
HT-29 [29]
  fold change (FC): -2.36
HT-29 [30]
  fold change (FC): -2.18
HT-29 [31]
  fold change (FC): -2.99
MCF7 [32]
  fold change (FC): 3.11
HT-29 [33]
  fold change (FC): 2.42
